According to paper PMC6551323 (Acta biomaterialia, 2018):

Type: in vitro ADME, bovine
Settings: healthy explants; 24 h absorption, 7-day desorption in 10x PBS
Summary of the method: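 After 24 h uptake of 30 µM 5-FAM-labelled peptide at 37 °C, bovine cartilage disks were desorbed in 1x or 10x PBS with protease inhibitors for up to 7 days. The bath was changed daily and desorbed peptide was read by plate reader. % retention is moles remaining in tissue after desorption divided by moles taken up at 24 h. Mean ± SD, n=6–8 explants, ≥4 animals.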

## (ARRRAARA)4 [CPC +16]
  % CPC desorbed in 10x PBS over 7 days: about 40%
